As usually defined, the EC50 is the midpoint of the concentration-response curve. Low values mean higher potency in that assay, high ones lower potency in that assay. One may read the CC50 as the concentration that lowers cell viability or growth by half. Higher therefore signals lower toxicity to the cells.

Calls of active or inactive are those of the source. The rule behind the calls is not given here.

Among the data in ChEMBL document CHEMBL1141224, “Parallel solution-phase and microwave-assisted synthesis of new S-DABO derivatives endowed with subnanomolar anti-HIV-1 activity” (J Med Chem, 2005) are EC50, CC50 and ID50 values, retold here.

Test [1] relates to Human immunodeficiency virus 1. As to the kind of experiment: Antiviral activity against wild type HIV1 NL4-3 infected MT4 cells by MTT method. It is filed as functional, organism-based. As to conditions: Human immunodeficiency virus 1, NL4-3, MT4. Put shortly:
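MT-4 lymphoid cells infected with HIV-1 NL4-3 in the presence of graded drug concentrations. Viable cells counted by MTT colorimetric assay at day 5 post-infection. EC50 is the concentration protecting 50% of cells from HIV-induced death. Mean of at least two experiments.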
(In general: Tetrazolium assays rely on reduction of a dye to a coloured formazan, in cell work by metabolically active cells.)

The test system of test [2] is Human immunodeficiency virus 1. Put plainly: Antiviral activity against HIV1 IRLL98 mutant strain infected MT4 cells by MTT method. The class given is functional, organism-based. As to conditions: Human immunodeficiency virus 1, IRLL98, MT4. The essentials: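 MT-4 cells infected with the HIV-1 mutant strain, or mock-infected for cytotoxicity, in the presence of a range of drug concentrations. Viable cells were counted by MTT colorimetric assay on day 5 post-infection. EC50 is the concentration that blocks 50% of HIV-induced cell death. Values are the mean of at least two experiments. IRLL98 carries RT mutations K101Q, Y181C and G190A, plus NRTI mutations.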

For test [3], the system named is Human immunodeficiency virus 1. Put plainly: Antiviral activity against HIV1 K103N mutant strain infected MT4 cells by MTT method. The class given is functional, organism-based. As to conditions: Human immunodeficiency virus 1, K103N.
Test [4] deals with Human immunodeficiency virus 1. As to the kind of experiment: Antiviral activity against HIV1 Y188L mutant strain infected MT4 cells by MTT method. The class given is functional, organism-based. The note with it: Human immunodeficiency virus 1, Y188L, MT4.
The test system of another test is MT4. As to the kind of experiment: Cytotoxicity against MT4 cells by MTT method. The class given is functional. As to conditions: Homo sapiens. The essentials:
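Mock-infected MT-4 cells exposed to graded drug concentrations. Viability assessed by MTT colorimetric method at day 5. CC50 is the concentration causing 50% death of noninfected cells. Mean of at least two experiments.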

Test [5] concerns Human immunodeficiency virus type 1 reverse transcriptase (Human immunodeficiency virus 1), Q72547 [K103N]. As to the kind of experiment: Inhibition of K103N mutant HIV1 reverse transcriptase by [3H]dTTP poly(rA)/oligo(dT) incorporation at 400 uM. Put shortly:
(§1)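 RNA-dependent DNA polymerase assay of recombinant RT at 5–10 nM. Template: poly(rA)/oligo(dT) (0.3 μM 3'-OH ends) with 10 μM [3H]-dTTP. Run 10 min at 37 °C with increasing inhibitor. TCA-precipitated product was counted on GF/C filters. Highest concentration tested was 400 μM.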

Test [6] has as its system Human immunodeficiency virus type 1 reverse transcriptase (Human immunodeficiency virus 1), Q72547 [Y181I]. Put plainly: Inhibition of Y181I mutant HIV1 reverse transcriptase by [3H]dTTP poly(rA)/oligo(dT) incorporation at 400 uM. The essentials: as §1
Test [7] has as its target Human immunodeficiency virus type 1 reverse transcriptase (Human immunodeficiency virus 1) (UniProt Q72547).

`Cc1c(O)nc(SCc2cccc(C#N)c2)nc1Cc1c(Cl)cccc1Cl`: the EC50 in test [1] is 890 nM; in test [2], 5000 nM; in test [3], above 60 µM; in test [4] it was above 60 µM. Further, in the test on MT4, the 50% cytotoxic concentration (CC50) was above 60 µM. For the same molecule, the ID50 entry in test [5] and in test [6] was “inactive” in each case. The ID50 in test [7] worked out at 9.5 µM.
In the case of `O=C1Nc2ccc(Cl)cc2[C@@](C#CC2CC2)(C(F)(F)F)O1` [EFAVIRENZ], the EC50 in test [2] came out at 200 nM; in test [3], 0.057 µM. This molecule also registered a CC50 with MT4 above 0.32 µM.
Regarding `CCOc1ccc(CSc2nc(O)c(C)c(Cc3c(Cl)cccc3Cl)n2)cc1`, the EC50 in test [1] was 250 nM; in test [2] it was 1900 nM; in test [3], above 58 µM; in test [4], above 58 µM. The same molecule registered a CC50 with MT4 above 58 µM. The ID50 entry in test [5] and in test [6] was “inactive” each time. The molecule also came in with an ID50 in test [7] of 2 µM.
Consider `COc1ccc(CSc2nc(O)c(C)c(Cc3c(Cl)cccc3Cl)n2)cc1OC`, for which the EC50 in test [1] was 200 nM; in test [2], 930 nM; in test [3] it was 10 µM; in test [4], above 55 µM. The molecule also came in with a CC50 with MT4 above 55 µM. The ID50 result in test [5] and in test [6] was “inactive” each time. Besides, the ID50 in test [7] was determined as 1.2 µM.
`Cc1c(O)nc(SCc2ccc(F)cc2)nc1Cc1c(Cl)cccc1Cl`: the EC50 in test [1] is 110 nM; in test [2] it was 2700 nM; in test [3] it was 27 µM; in test [4] it was above 61 µM. In addition, the CC50 in the test on MT4 is above 61 µM. The ID50 result in test [5] and in test [6] was “inactive” throughout. In test [7], this molecule came in with an ID50 of 16 µM.
Take `Cc1c(O)nc(SCc2ccc3c(c2)OCO3)nc1Cc1c(Cl)cccc1Cl`: the EC50 in test [1] amounted to 120 nM; in test [2], 510 nM; in test [3], 5.3 µM; in test [4], 33 µM. The molecule further registered a CC50 with MT4 above 57 µM. In addition, the ID50 entry in test [5] and in test [6] was “inactive” throughout. Further, the ID50 in test [7] came to 0.5 µM.
Turning to `Cc1c(O)nc(SCc2ccc(C#N)cc2)nc1Cc1c(Cl)cccc1Cl`, the EC50 in test [1] is 170 nM; in test [2], 1000 nM; in test [3], 0.1 µM; in test [4], above 60 µM. The CC50 with MT4 is above 60 µM. In addition, the ID50 result in test [5] and in test [6] was “inactive” each time. Besides, the ID50 in test [7] was 103 µM.
For the molecule `COc1ccc(CSc2nc(O)c(C)c(Cc3c(Cl)cccc3Cl)n2)c(OC)c1`, the EC50 in test [1] was 1330 nM; in test [2] it was above 55000 nM; in test [3], above 55 µM; in test [4], above 55 µM. Also, in the test with MT4, the CC50 was above 55 µM. The ID50 result in test [5] and in test [6] was “inactive” each time. In test [7], this molecule came in with an ID50 of 25 µM.
Turning to `Cc1c(O)nc(SCc2ccc(Cl)cc2)nc1Cc1c(Cl)cccc1Cl`, the EC50 in test [1] is 470 nM; in test [2] it was 2100 nM; in test [3] it was above 59 µM; in test [4], above 59 µM. The molecule further had a CC50 in the test on MT4 above 59 µM. For the same molecule, the ID50 entry in test [5] and in test [6] was “inactive” each time. In addition, in test [7], the ID50 was found to be 20 µM.
`Cc1cn([C@H]2C[C@H](N=[N+]=[N-])[C@@H](CO)O2)c(=O)[nH]c1=O` [ZIDOVUDINE]: the EC50 in test [1] turned out to be 3 nM; in test [2], 8 nM; in test [3], 0.003 µM; in test [4], 0.003 µM. The molecule also showed a CC50 with MT4 of 3.7 µM.
Consider `COc1cc(CSc2nc(O)c(C)c(Cc3c(Cl)cccc3Cl)n2)cc(OC)c1`, for which the EC50 was 33000 nM in test [1], above 55000 nM in test [2], above 55 µM in test [3] and above 55 µM in test [4]. Further, in the test with MT4, the CC50 is above 55 µM. Besides, the ID50 result in test [5] and in test [6] was “inactive” in each case. Also, the ID50 in test [7] was found to be 256 µM.
